Among the data in ChEMBL document CHEMBL1146238, “Prenylated xanthones from the root bark of Cudrania tricuspidata” (J Nat Prod, 2007) are IC50 values, retold here.

The target in the experiment is T1, Amine oxidase [flavin-containing] A (Mus musculus, UniProt Q64133).
T1 sequence (Q64133 whole entry): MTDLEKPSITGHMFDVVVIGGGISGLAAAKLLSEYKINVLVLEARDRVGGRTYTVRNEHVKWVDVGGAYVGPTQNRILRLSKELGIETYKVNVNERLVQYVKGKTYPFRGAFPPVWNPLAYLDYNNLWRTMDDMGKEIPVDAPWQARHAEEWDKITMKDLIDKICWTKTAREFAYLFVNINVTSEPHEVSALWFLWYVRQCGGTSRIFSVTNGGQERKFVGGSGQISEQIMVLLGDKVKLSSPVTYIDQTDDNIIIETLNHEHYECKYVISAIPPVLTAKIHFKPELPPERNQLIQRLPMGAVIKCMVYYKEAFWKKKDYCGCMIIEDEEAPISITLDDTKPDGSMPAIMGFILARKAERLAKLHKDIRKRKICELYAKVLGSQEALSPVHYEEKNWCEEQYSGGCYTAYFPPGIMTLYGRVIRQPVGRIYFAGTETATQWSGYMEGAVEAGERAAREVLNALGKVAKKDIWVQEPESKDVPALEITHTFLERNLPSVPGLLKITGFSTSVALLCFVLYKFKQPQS
Put plainly: Inhibition at monoamine oxidase in mouse brain. It counts as tissue-based. The gist of the method: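 Enzyme source: mouse brain mitochondrial fraction. Substrate kynuramine, with MAO converting it to 4-hydroxyquinoline. That product is read fluorometrically at excitation 315 nm and emission 380 nm. Compounds go in as DMSO solutions, with DMSO kept below 3%. Iproniazid serves as the positive control. Result reported as IC50.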
As a reminder, the IC50 is the concentration at which inhibition is half-maximal. Lower therefore signals greater potency. Compound `C=CC(C)(C)c1c(O)cc2oc3c(CC=C(C)C)c(O)c(O)cc3c(=O)c2c1O` [CUDRAXANTHONE L] returned a half-inhibitory concentration (IC50) of over 150 µM. The compound `C=CC(C)(C)c1c(O)cc(O)c2c(=O)c3cc(O)c(O)cc3oc12` [CUDRATRICUSXANTHONE L] had an IC50 of over 150 µM.

Regarding `CC(C)=CCc1c(O)cc2c(c1O)C(=O)C[C@@H](c1cc3c(cc1O)OC(C)(C)C=C3)O2` [CUDRAFLAVANONE A], the IC50 is 89.7 µM. `COc1c(CC=C(C)C)c(O)c2c(=O)c3cc(O)c(O)cc3oc2c1CC=C(C)C` [CUDRATRICUSXANTHONE K] gave an IC50 of over 150 µM. On to `CC(C)=CC1Oc2cc(O)ccc2-c2oc3cc4c(c(O)c3c(=O)c21)C=CC(C)(C)O4` (stereo unspecified) [CUDRAFLAVONE A], for which the 50% inhibitory concentration (IC50) was over 150 µM.

Take `C=CC(C)(C)c1c(O)cc(O)c2c(=O)c3c(CC=C(C)C)c(OC)c(O)cc3oc12` [CUDRAXANTHONE C]: the IC50 is over 150 µM.

`CC(C)=CCc1c(O)c(O)cc2oc3c4c(cc(O)c3c(=O)c12)OC(C)C4(C)C` (stereo unspecified) [CUDRATRICUSXANTHONE J] returned a half-inhibitory concentration (IC50) of over 150 µM. With `C=CC(C)(C)c1c(O)cc2oc3c4c(c(O)cc3c(=O)c2c1O)OC(C)(C)C=C4` [ISOCUDRAXANTHONE K], the IC50 was over 150 µM. Take `C=CC(C)(C)c1c(O)cc(O)c2c(=O)c3c(CC=C(C)C)c(O)c(O)cc3oc12` [CUDRATRICUSXANTHONE A]: the concentration for half-maximal inhibition (IC50) worked out at 88.3 µM. This lies in the double-digit micromolar range. Under `CC(C)=CCc1c(-c2ccc(O)cc2O)oc2cc3c(c(O)c2c1=O)C=CC(C)(C)O3` [CUDRAFLAVONE B] stands 80 µM; under `C=CC(C)(C)c1c(O)cc(O)c2c(=O)c3c(CCC(C)(C)O)c(O)c(O)cc3oc12` [CUDRATRICUSXANTHONE M], over 150 µM.
